Key:
Format in all cases: ADME
[1] = target: T1, Cytochrome P450 2A6 (Homo sapiens, UniProt P11509); assay: Activity at recombinant CYP2A6 (unknown origin) expressed in baculovirus-infected insect cells assessed as enzyme-mediated drug depletion at 1 to 10 uM by LC-MS/MS analysis in presence of NADPH
T1 sequence (P11509 whole entry): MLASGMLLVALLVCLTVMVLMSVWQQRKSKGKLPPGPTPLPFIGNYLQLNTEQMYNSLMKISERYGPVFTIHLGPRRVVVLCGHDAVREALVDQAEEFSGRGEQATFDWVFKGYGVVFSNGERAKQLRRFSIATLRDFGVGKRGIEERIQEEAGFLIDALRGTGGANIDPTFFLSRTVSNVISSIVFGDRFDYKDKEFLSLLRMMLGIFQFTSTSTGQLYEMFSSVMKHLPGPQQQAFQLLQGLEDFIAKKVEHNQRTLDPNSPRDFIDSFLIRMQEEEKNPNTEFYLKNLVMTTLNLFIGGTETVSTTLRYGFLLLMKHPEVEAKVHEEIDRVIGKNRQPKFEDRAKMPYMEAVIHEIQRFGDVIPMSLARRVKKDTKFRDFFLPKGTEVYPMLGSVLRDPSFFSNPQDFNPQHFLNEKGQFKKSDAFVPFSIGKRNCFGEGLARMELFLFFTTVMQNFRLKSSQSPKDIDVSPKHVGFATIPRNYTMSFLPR
How it was run: (§1)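 BILR 402 (1 or 10 μM) with baculovirus/insect-cell recombinant CYPs, levels scaled to average liver content (1A2 2, 2A6 1, 2B6 0.1, 2C9 1.5, 2C19 1.5, 2D6 0.3, 3A4 5 pmol/mL). Buffer 0.1 M potassium phosphate, 5 mM MgCl2, pH 7.4; 2.5 mM NADPH; 37 °C. Non-transfected insect microsomes served as controls. Aliquots taken 0.5–30 min and acetonitrile-quenched; depletion measured by LC-MS/MS with isotope-labelled internal standard.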

[2] = target: T2, Cytochrome P450 2B6 (Homo sapiens, UniProt P20813); assay: Activity at recombinant CYP2B6 (unknown origin) expressed in baculovirus-infected insect cells assessed as enzyme-mediated drug depletion at 1 to 10 uM by LC-MS/MS analysis in presence of NADPH; how it was run: as §1
T2 sequence (P20813 whole entry): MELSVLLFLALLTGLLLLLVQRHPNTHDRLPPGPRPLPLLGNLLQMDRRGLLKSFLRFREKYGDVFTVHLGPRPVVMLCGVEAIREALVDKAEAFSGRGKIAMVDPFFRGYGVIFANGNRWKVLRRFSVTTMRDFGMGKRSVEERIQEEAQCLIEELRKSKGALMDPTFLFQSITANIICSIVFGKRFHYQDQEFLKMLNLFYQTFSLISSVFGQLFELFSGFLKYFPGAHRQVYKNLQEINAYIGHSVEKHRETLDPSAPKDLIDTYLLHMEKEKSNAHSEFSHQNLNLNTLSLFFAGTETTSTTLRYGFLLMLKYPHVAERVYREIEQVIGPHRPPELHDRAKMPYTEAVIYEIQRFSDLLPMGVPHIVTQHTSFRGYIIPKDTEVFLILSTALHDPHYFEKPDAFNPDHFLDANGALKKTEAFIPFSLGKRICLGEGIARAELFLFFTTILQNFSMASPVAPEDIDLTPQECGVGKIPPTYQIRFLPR

[3] = target: Cytochrome P450 2D6 (Homo sapiens, UniProt P10635); assay: Activity at recombinant CYP2D6 (unknown origin) expressed in baculovirus-infected insect cells assessed as enzyme-mediated drug depletion at 1 to 10 uM by LC-MS/MS analysis in presence of NADPH; how it was run: as §1
Chain of Cytochrome P450 2D6 (P10635 whole entry): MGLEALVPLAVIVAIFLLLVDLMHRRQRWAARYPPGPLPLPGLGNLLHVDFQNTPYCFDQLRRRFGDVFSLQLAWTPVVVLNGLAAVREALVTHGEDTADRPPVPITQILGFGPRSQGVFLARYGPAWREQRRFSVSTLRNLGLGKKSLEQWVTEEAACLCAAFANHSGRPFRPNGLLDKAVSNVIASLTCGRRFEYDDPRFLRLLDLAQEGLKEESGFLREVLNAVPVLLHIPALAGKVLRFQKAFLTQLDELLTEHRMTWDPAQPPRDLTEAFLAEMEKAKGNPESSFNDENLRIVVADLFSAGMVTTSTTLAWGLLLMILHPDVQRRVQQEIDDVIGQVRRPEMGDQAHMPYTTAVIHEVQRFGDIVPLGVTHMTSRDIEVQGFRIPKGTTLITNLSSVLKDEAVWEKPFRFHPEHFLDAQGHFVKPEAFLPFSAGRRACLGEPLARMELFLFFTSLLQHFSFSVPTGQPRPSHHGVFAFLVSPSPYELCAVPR

[4] = target: T3, Cytochrome P450 3A4 (Homo sapiens, UniProt P08684); assay: Activity at recombinant CYP3A4 (unknown origin) expressed in baculovirus-infected insect cells assessed as enzyme-mediated drug depletion by measuring compound level at 1 uM after 4 mins by LC-MS/MS analysis in presence of NADPH
T3 sequence (P08684 whole entry): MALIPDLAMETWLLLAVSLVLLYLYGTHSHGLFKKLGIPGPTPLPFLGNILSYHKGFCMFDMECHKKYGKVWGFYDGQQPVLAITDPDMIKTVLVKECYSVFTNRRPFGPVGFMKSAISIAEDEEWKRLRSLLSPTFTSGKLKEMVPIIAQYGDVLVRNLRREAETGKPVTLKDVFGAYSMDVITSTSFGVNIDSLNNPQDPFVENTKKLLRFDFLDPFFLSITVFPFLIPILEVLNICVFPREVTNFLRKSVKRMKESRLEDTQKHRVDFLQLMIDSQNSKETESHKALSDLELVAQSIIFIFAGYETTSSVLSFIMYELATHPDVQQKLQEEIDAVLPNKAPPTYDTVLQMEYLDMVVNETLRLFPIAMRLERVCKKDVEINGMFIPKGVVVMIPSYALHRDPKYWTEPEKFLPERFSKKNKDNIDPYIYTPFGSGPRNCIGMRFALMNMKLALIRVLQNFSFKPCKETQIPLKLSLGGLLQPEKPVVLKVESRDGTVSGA
How it was run: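 rCYP3A4 (5 pmol/mL) incubated with BILR 402 at 1 or 10 μM in 0.1 M potassium phosphate/5 mM MgCl2, pH 7.4, with NADPH at 37 °C. Remaining BILR 402 and BILR 355 formed were read at 4 min by LC-MS/MS against a labelled internal standard.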

[5] = target: T4, Cytochrome P450 1A2 (Homo sapiens, UniProt P05177); assay: Activity at recombinant CYP1A2 (unknown origin) expressed in baculovirus-infected insect cells assessed as enzyme-mediated drug depletion at 1 to 10 uM by LC-MS/MS analysis in presence of NADPH; how it was run: as §1
T4 sequence (P05177 whole entry): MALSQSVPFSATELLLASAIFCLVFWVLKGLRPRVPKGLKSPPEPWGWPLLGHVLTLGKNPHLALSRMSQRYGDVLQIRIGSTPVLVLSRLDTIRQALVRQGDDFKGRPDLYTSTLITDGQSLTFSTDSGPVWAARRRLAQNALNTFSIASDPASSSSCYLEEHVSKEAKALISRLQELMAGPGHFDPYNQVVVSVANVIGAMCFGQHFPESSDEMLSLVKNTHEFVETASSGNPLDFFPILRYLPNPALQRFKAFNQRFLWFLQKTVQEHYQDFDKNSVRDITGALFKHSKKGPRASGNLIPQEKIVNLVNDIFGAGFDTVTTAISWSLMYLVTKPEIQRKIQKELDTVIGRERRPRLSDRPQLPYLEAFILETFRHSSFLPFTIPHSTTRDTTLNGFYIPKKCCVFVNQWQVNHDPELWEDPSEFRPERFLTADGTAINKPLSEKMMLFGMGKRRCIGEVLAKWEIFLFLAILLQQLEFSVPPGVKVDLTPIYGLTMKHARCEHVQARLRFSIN

[6] = target: T3, Cytochrome P450 3A4; assay: Activity at recombinant CYP3A4 (unknown origin) expressed in baculovirus-infected insect cells assessed as enzyme-mediated drug depletion at 1 to 10 uM by LC-MS/MS analysis in presence of NADPH; conditions: TDE = time-dependent effect; how it was run: as §1

Drug metabolism [1]: metabolite_not_detected
Drug metabolism [2]: metabolite_not_detected
Drug metabolism [3]: metabolite_not_detected
Drug metabolism [4]: 0.25 µM
Drug metabolism [5]: metabolite_not_detected
Drug metabolism [6]: tde
SMILES: CCN1c2ncc(CCOc3ccnc4ccccc34)cc2C(=O)N(C)c2cccnc21

Reference: ChEMBL document CHEMBL3525945, “Metabolic switching of BILR 355 in the presence of ritonavir. II. Uncovering novel contributions by gut bacteria and aldehyde oxidase” (Drug Metab Dispos, 2012)
